Published values pooled from the literature.
Each line is one published result; the experiments were not run side by side.
Medium: plasma

With `CC1(C)CC[C@]2(NC(=O)C(C)(F)F)CC[C@]3(C)[C@H](C(=O)C=C4[C@@]5(C)C=C(C#N)C(=O)C(C)(C)[C@@H]5CC[C@]43C)[C@@H]2C1` the Tmax was 12 h (human; oral, 150 mg, single dose).
The Tmax of `O=C(COc1ccc(Cl)cc1)NC12CC(c3nnc([C@H]4C[C@@H](OC(F)(F)F)C4)o3)(C1)C2` is reported as 8.02 h (human; oral, 45 mg, single dose, fasted, healthy volunteers).
`C[C@@H](Oc1ccc(S(C)(=O)=O)cc1C(=O)N1C[C@@H]2C[C@]2(c2cc(C(F)(F)F)on2)C1)C(F)(F)F` has a Tmax of 2.5 h (human; oral, 10 mg, single dose, fed).
For `N#Cc1cccc(-c2ccc3ncc(-c4cc(F)cc(F)c4)c(N4CCC(N)CC4)c3c2)c1O`, the Tmax was 1.5 h (male human; oral, 20 mg, single dose).
`CC(=O)N(C)[C@H]1CCN(C(=O)c2cnc3c(c2)C[C@](C)(c2ccc(F)cc2)N3)C1` gave a Tmax of 1.14 h (male human; oral, 15 mg, multiple doses, once daily, steady state).
With `COc1ccc(-c2c(Nc3ccccn3)[nH]c3c(C4=CCCCC4)c(-c4ccccc4)nn3c2=O)cc1` the Tmax was 1 h (human; oral, 200 mg twice daily, multiple doses, patients).
`COc1ccc2c(c1)CN(C(=O)CCN1CCC(Cc3ccccc3)CC1)CC[S@@+]2[O-]` gave a Tmax of 0 h (male human; intravenous, 0.15 mg/kg, healthy volunteers).
With `CC(C)n1cc(C#N)c2cc(-n3cc(C(=O)O)cn3)ccc21` the Tmax was 3.26 h (human; oral, 25 mg, single dose, fasted, healthy volunteers).
The Tmax of `OC[C@H]1O[C@@H](c2cc(Cc3ccc(C4CC4)cc3)c(Cl)c3c2CCO3)[C@H](O)[C@@H](O)[C@@H]1O` is reported as 1.25 h (human; oral, 0.3 mg, single dose, fasted, healthy volunteers).
